Measured values from different studies.
Each line is one published result; the experiments were not run side by side.
Medium: plasma

SMILES | system | conditions | Tmax [h]
Cc1ccc(C(=O)Nc2ccc(CN3CCN(C)CC3)c(C(F)(F)F)c2)cc1C#Cc1cnc2[nH]ncc2c1 | human | oral, 20 mg, healthy volunteers | 8
Cn1cc(Nc2nc(N)nc(-c3cccc(-n4ccc5cc(C6CC6)cc(F)c5c4=O)c3CO)n2)cn1 | human | oral, 900 mg, single dose, fasted, suspension | 4
CNC(=O)n1ccc2cc(Oc3ccnc(NC(=O)c4ccc(C5CCN(CCO)CC5)cc4)c3)c(OCCOC)cc21 | human | oral, 35 mg, single dose, healthy volunteers | 2
CN1CC[C@@H](c2c(O)cc(O)c3c(=O)cc(-c4ccc(C(F)(F)F)cc4Cl)oc23)[C@@H]1CO | human | oral, 200 mg, patients | 5.2
COc1ccc([C@@H](O)c2cc(-c3ncnc4cc(N5CCOCC5)ccc34)c(F)cc2Cl)nn1 | human | oral, 250 mg, single dose, patients | 1.03
CC(C)n1c(Nc2cccnc2)nc2cnc(Nc3ccc(N4CCN(C)CC4)cc3)nc21 | male human | oral, 100 mg, single dose, healthy volunteers | 1.5
NC(=S)NN=Cc1ncccc1N | human | oral, 100 mg | 0.9
Cl.[2H]C([2H])([2H])CC(=O)c1cnc(NC(=O)C2CC2)cc1Nc1cccc(-c2ncn(C([2H])([2H])[2H])n2)c1OC | human | oral, 10 mg, multiple doses, once daily, fasted | 1.6
NS(=O)(=O)OC[C@@H]1C[C@@H](n2ccc3c(N[C@H]4CCc5ccccc54)ncnc32)C[C@@H]1O | human | intravenous, 20 mg/m², patients | 1.03
